Article PMC3191534 (Translational stroke research, 2011)
Entries after “also recorded” stand apart in the source; their conditions may differ. Read-outs that look alike come from different tables or passages of the source. Marks after values point to notes of the source that are not given here.

What was measured:
[1] = tested on: Salmonella typhimurium TA100; assay: Ames genotoxicity test, TA100; format: cell-based
[2] = tested on: Salmonella typhimurium TA989; assay: Ames genotoxicity test, TA989; format: cell-based
[3] = Metabolic stability in human and animal liver microsomes, stated across species; format: in vitro ADME, dog, rat, mouse
HT22 cells [4] = assay: Oxidative glutamate toxicity; format: cell-based
Summary of the method: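 HT22 cells (DMEM, 10% FCS) were given the test compound, then 5 mM glutamate 30 min later to deplete GSH. Cell survival was measured 24 h after glutamate. Experiments were repeated at least three times in triplicate, shown as mean ± SD, and analysed by ANOVA with Bonferroni's test (P<0.05).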

[5] = rat, microsomes
HT22 cells [6] = assay: HT22 cell ATP content in the in vitro ischemia assay; format: cell-based; settings: 20 μM IAA; highest dose tested (10 μM)
[7] = dog, microsomes
[8] = human, microsomes
[9] = microsomes
HT22 hippocampal neurons = assay: In vitro ischemia assay; format: cell-based
Summary of the method: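 HT22 cells were grown in DMEM with 10% FCS and seeded at 5×10^3 cells/well. Next day they were switched to DMEM with 7.5% DFCS and given 20 μM iodoacetic acid ± test compound for 2 h, then fresh IAA-free medium with compound for 20 h. MTT (5 μg/ml) ran 4 h at 37°C, was solubilised in 50% DMF/20% SDS pH 4.7, and A570 was read next day. Runs were done ≥3 times in triplicate; ANOVA/Bonferroni.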

[10] = tested on: H4IIE rat hepatoma cell line; assay: CeeTox analysis, cellular toxicity panel; format: cell-based
[11] = tested on: free radical-induced peroxidation; settings: in vitro; cited from earlier work
[12] = tested on: rat intraluminal suture stroke model; settings: cited from earlier work
HT22 hippocampal cells = assay: HT22 neuroprotection, IAA or oxidative glutamate toxicity assays stated together; format: cell-based; settings: read-out: EC50, neuroprotection, either IAA or oxidative glutamate toxicity assay
P-glycoprotein (PgP) = assay: P-glycoprotein; format: cell-based, rat; settings: 50 μM
Summary of the method: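 H4IIE cells were exposed to the test compound at a single concentration (50 μM), with and without the PgP inhibitor cyclosporin A. Toxicity was measured by MTT assay and expressed as % control for each condition. The % difference was taken as the PgP interaction measure. The compound came from a DMSO stock, with a DMSO control, in a blinded contract CeeTox study.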

[13] = rat, in vivo; cited from earlier work
[14] = oxidative glutamate toxicity assay

## Nc1ccc2cc3ccccc3cc2c1 [2-aminoanthracene, reference compound]
[1]; TA100+S9, positive control
  Mean no. of positive wells: 48.00
[1]; TA100−S9, positive control
  Mean no. of positive wells: 48.00
[2]; TA989+S9, positive control
  Mean no. of positive wells: 48.00
[2]; TA989−S9, positive control
  Mean no. of positive wells: 36.00

## C[C@]12CC[C@H]3[C@@H](CCC4=CC(=O)CC[C@@]43C)[C@@H]1CC[C@@H]2O [testosterone, reference compound]
[3]; human
  half-life: 10 to 32 min

## Stilbazulenyl nitrone [STAZN]
HT22 cells [4]; 5 mM glutamate, HT22 cells
  concentration at which significance was first achieved: 5 µM
HT22 cells [4]; [14]
  increase in survival: 416%
  maximal level of protection, of total cell survival: ~52%
[1]; TA100+S9, .001963 mg/ml
  Mean no. of positive wells: 7.33
[1]; TA100+S9, .003906 mg/ml
  Mean no. of positive wells: 6.33
[1]; TA100+S9, .007813 mg/ml
  Mean no. of positive wells: 6.67
[1]; TA100+S9, .015625 mg/ml
  Mean no. of positive wells: 6.33
[1]; TA100+S9, .03125 mg/ml
  Mean no. of positive wells: 10.67
[1]; TA100+S9, .0625 mg/ml
  Mean no. of positive wells: 8.67
[1]; TA100, with or without S9, up to 0.0625 mg/ml (0.106 mM)
  mutagenicity (Ames test outcome): lack of mutagenicity; also recorded: not mutagenic
[1]; TA100−S9, .001963 mg/ml
  Mean no. of positive wells: 5.00
[1]; TA100−S9, .003906 mg/ml
  Mean no. of positive wells: 3.67
[1]; TA100−S9, .007813 mg/ml
  Mean no. of positive wells: 6.33
[1]; TA100−S9, .015625 mg/ml
  Mean no. of positive wells: 7.33
[1]; TA100−S9, .03125 mg/ml
  Mean no. of positive wells: 5.00
[1]; TA100−S9, .0625 mg/ml
  Mean no. of positive wells: 5.67
[5]
  Half-life t1/2: > 60 min
  Half-life t1/2, calculated value in parentheses: 95 min
[5]; 10 min
  Percent remaining of initial compound: 82.4%
[5]; 20 min
  Percent remaining of initial compound: 76.6%
[5]; 0.5 h
  Percent remaining of initial compound: 80.3%
  drug metabolized: 20%
[5]; 1 h
  Percent remaining of initial compound: 122 ^d %
[2]; TA989+S9, .001963 mg/ml
  Mean no. of positive wells: 2.33
[2]; TA989+S9, .003906 mg/ml
  Mean no. of positive wells: 1.33
[2]; TA989+S9, .007813 mg/ml
  Mean no. of positive wells: 5.00
[2]; TA989+S9, .015625 mg/ml
  Mean no. of positive wells: 3.00
[2]; TA989+S9, .03125 mg/ml
  Mean no. of positive wells: 4.00
[2]; TA989+S9, .0625 mg/ml
  Mean no. of positive wells: 2.33
[2]; TA989, with or without S9, up to 0.0625 mg/ml (0.106 mM)
  mutagenicity (Ames test outcome): lack of mutagenicity; also recorded: not mutagenic
[2]; TA989−S9, .001963 mg/ml
  Mean no. of positive wells: 1.33
[2]; TA989−S9, .003906 mg/ml
  Mean no. of positive wells: 1.33
[2]; TA989−S9, .007813 mg/ml
  Mean no. of positive wells: 0.33
[2]; TA989−S9, .015625 mg/ml
  Mean no. of positive wells: 0.67
[2]; TA989−S9, .03125 mg/ml
  Mean no. of positive wells: 0.00
[2]; TA989−S9, .0625 mg/ml
  Mean no. of positive wells: 0.67
HT22 cells [6]
  effect on IAA-induced ATP loss: significantly attenuate IAA-induced ATP loss
[7]
  Half-life t1/2: 71 min
[7]; 10 min
  Percent remaining of initial compound: 56.2%
[7]; 20 min
  Percent remaining of initial compound: 65.5%
[7]; 0.5 h
  Percent remaining of initial compound: 54.5%
[7]; 1 h
  Percent remaining of initial compound: 47.6%
  drug metabolized: approximately 50%
[3]
  half-life: 60 to 78 min
[8]
  Half-life t1/2: 78 min
[8]; 10 min
  Percent remaining of initial compound: 57.7%
[8]; 20 min
  Percent remaining of initial compound: 39.7%
[8]; 0.5 h
  Percent remaining of initial compound: 46.9%
[8]; 1 h
  Percent remaining of initial compound: 49.1%
  drug metabolized: approximately 50%
[9]
  Half-life t1/2: < 10 min
[9]; mouse
  Half-life t1/2, calculated value in parentheses: 27 min
[9]; mouse, 10 min
  Percent remaining of initial compound: 17.2%
[9]; mouse, 20 min
  Percent remaining of initial compound: 19.8%
[9]; mouse, 0.5 h
  Percent remaining of initial compound: 10.0%
[9]; mouse, 1 h
  Percent remaining of initial compound: 13.8%
  drug metabolized: 86%
HT22 hippocampal neurons; IAA assay
  increase in survival: 621%
  maximal level of protection, of total cell survival: approximately 60%
HT22 hippocampal neurons; read-out: EC50, neuroprotection in the IAA assay, estimated, 20 μM IAA, HT22 cells
  EC50: ~1 µM
[10]; H4IIE cells, 300 μM
  decrease in cellular ATP content: ~35%
[10]; H4IIE cells, 24 h
  ATP TC50: >300 µM
  Cell number TC50: >300 µM
  MTT TC50: >300 µM
  MemTox TC50: >300 µM
  Total GSH TC50: >300 µM
[10]; H4IIE cells, 24 h, all assays
  TC50 for all general toxicity measures: > 300 µM
[10]; H4IIE cells, measured as 8-isoprostane
  Membrane lipid peroxidation: 0
[10]; in vitro, HT22 EC50 vs CeeTox toxicity
  therapeutic safety window (efficacy/toxicity ratio): 60–150 fold
[11]
  potency relative to NXY-059 at inhibiting free radical-induced peroxidation: 300 times
[12]
  effect on behavior: improved behavior measured up to 30 days following ischemia
  effect on infarct volume: reduced infarct volume in a dose- and time-dependent manner
  neuroprotective doses, times lower than NXY-059: 300–600 times
HT22 hippocampal cells
  EC50: 1 to 5 µM
P-glycoprotein (PgP)
  interaction with PgP transporters: low-level interaction
P-glycoprotein (PgP); MTT, H4IIE cells, with cyclosporin A
  % Control (compound + CSA): 83.4%
P-glycoprotein (PgP); MTT, H4IIE cells, without CSA
  % Control (compound): 100.3%
P-glycoprotein (PgP); without vs with CSA
  % Difference: 16.9%
[13]
  circulating half-life t1/2, first phase of biexponential decline in blood levels: 28 min
